# Screening results: PubChem, Johns Hopkins Ion Channel Center
# Kir21 block: blocks the mouse Kir2.1 inward-rectifier potassium channel; P35561; HEK293-Kir2.1, FluxOR thallium flux fluorescence; stronger effect = lower value; B-score at 10 µM; 0.85% of 310,000 active; AID 1672;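 active = fluorescence ratio B-score at or below minus 3 SD of library scores, with starting-brightness B-score within 2 SD, cut at about -4.2 in these data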;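 note: channel flux triggered by added potassium and thallium sulfate stimulus; B-score of peak minus minimum fluorescence over baseline after thallium stimulus; more negative B-score means stronger Kir2.1 block with less thallium influx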
# KCNK9 inh: inhibitors of human KCNK9 two-pore domain potassium channel | 1.2% of 310,000 active | Q9NPC2 | HEK293 KCNK9, FluxOR thallium flux fluorescence; stronger effect = lower value | B-score at 10 µM;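 active = ratio B-score over 3 SD below the library mean, with starting fluorescence within 5 SD of its mean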;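 note: negative B-score means less thallium flux so channel inhibition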
# KCNQ1 act: potentiators or activators of human KCNQ1 potassium channel | CHO-K1 KCNQ1, thallium flux FluxOR fluorescence; stronger effect = higher value | B-score at 10 µM | 0.35% of 310,000 active | AID 2648;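 active = fluorescence ratio B-score, a plate-corrected score, at least three library SD, with initial intensity B-score within 5 SD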
#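 Medium – assay buffer, equal DMSO in all wells · Material – CHO-K1 cell line with stable KCNQ1 potassium channel expression · Signal – kinetic FluxOR thallium fluorescence, 10-s 1-Hz baseline, 110-s post-stimulus read · Compound – single concentration per compound, DMSO matched to controls · Schedule – 37 °C overnight plating, 90-min dark dye load, 20-min compound pretreatment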
# KCNK3 inh: human KCNK3 channel inhibition, primary screen. B-score at 10 µM. CHO-KCNK3 thallium flux, FluxOR fluorescence; stronger effect = lower value. 0.84% of 340,000 active. O14649;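 active = B-score under library mean minus 4 SD, starting fluorescence ratio at most library mean plus 5 SD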;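 note: more negative B-score means stronger inhibition of thallium flux through KCNK3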
# Target sequence (O14649 whole entry, looked up): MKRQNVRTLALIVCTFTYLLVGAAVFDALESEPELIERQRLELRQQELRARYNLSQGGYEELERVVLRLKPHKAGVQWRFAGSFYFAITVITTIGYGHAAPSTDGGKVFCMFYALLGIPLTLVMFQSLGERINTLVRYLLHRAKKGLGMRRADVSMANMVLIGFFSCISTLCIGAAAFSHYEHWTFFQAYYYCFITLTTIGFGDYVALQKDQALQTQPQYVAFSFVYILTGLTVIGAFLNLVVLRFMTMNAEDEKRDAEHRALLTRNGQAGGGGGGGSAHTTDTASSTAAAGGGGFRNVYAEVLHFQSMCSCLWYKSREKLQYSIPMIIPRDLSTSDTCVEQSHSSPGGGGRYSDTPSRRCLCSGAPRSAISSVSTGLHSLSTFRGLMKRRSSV
# KCNQ1 inh: blocks the human KCNQ1 potassium channel; AID 2642; P51787; 1.3% of 310,000 active; B-score at 10 µM; CHO-K1 KCNQ1, FluxOR thallium flux fluorescence; stronger effect = higher value;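 active = compounds whose thallium flux B-score, printed positive for inhibition, exceeds three library SD while starting fluorescence stays within three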;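 note: channel opened by potassium depolarization with thallium stimulus after 20 min compound exposure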
# hERG protect: compounds protecting human hERG from proarrhythmic drug block | CHO-hERG, FluxOR thallium flux, dofetilide IC70 present | 0.51% of 310,000 active | activation (rescue from dofetilide block), less the hit threshold, % at 10 µM;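 active = activation above the mean of controls blocked by dofetilide plus 5 SD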;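 note: thallium influx through hERG after potassium depolarization seen as dye fluorescence rise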
# KCNK9 inh conf: confirmation of human KCNK9 potassium channel inhibitors | shares compounds with KCNK9 inh | HEK293 KCNK9 cells, FluxOR thallium flux fluorescence | inhibition, % at 10 µM | 43% of 4,900 active | AID 492992;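 active = thallium signal inhibited by more than 5 SD of the compound-free buffer control wells, on both duplicate plates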;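 note: 0% = assay buffer control wells without compound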
# Kir21 sel: tests whether KCNK9 modulators also affect mouse Kir2.1. shares compounds with KCNK9 inh. Kir2.1 cells, FluxOR thallium flux fluorescence. inhibition, % at 10 µM. 4% of 4,900 active;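 active = thallium signal drop more than 5 SD beyond the mean of the no-compound control wells, seen in both duplicate plates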;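 note: signal is fluorescence rise after thallium addition divided by baseline fluorescence; plate controls were assay buffer only for no effect and full block by chlorpromazine control for full effect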
# KCNK9 uninduced: non-induced cell nonspecific activity of KCNK9 modulators | shares compounds with KCNK9 inh | 40% of 4,900 active | inhibition, % at 10 µM | non-induced KCNK9-HEK293, FluxOR thallium flux;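 active = thallium signal drop beyond 5 SD of the untreated control mean, on both duplicate plates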;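 note: plate controls were buffer only IC0 wells for no effect and SID17386958 at its maximal inhibitory level for full effect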
# Active calls of the source: *; i = inactive; . = no result given. Most compounds without a hit are left out; they make up all but 3.8% or so of the library.
SMILES,Kir21 block,KCNK9 inh,KCNQ1 act,KCNK3 inh,KCNQ1 inh,hERG protect,KCNK9 inh conf,Kir21 sel,KCNK9 uninduced
COC(=O)c1ccc(OC)c(CN2CCCN(Cc3cc(C)ccc3C)S2(=O)=O)c1,-0.59,-17*,i,i,i,-5,62%*,i,28%*
C/C(CCC(C)C)=N\NS(=O)(=O)c1ccc(C)c([N+](=O)[O-])c1,-0.57,-8.9*,i,i,i,-10,64%*,i,41%*
CC(C)(C)c1ccc(C(CC(=O)O)NC(=O)Cc2ccccc2)cc1 (stereo not drawn),-0.57,i,i,i,i,-6,.,.,.
CCn1c(SCC(=O)N2CCN(c3ccccc3)CC2)nc2c(c1=O)SC(C)C2 (stereo not drawn),-1.4,i,i,i,i,-16,.,.,.
O=C(CSc1nncc2ccccc12)N1CCOCC1,0.05,i,i,i,i,-12,.,.,.
CCCCn1c(-c2csc(CC)c2)n[nH]c1=S,-1.1,i,i,i,i,-8,.,.,.
CCOc1ccccc1-c1nnc(SCC(=O)NC2(C#N)CCCC2)o1,.,.,.,i,.,.,.,.,.
CCN1C(=O)[C@H]2[C@@H](c3ccc(-c4cccc(Cl)c4)c(OC)c3)N[C@@](CC(C)C)(C(=O)OC)[C@H]2C1=O,-0.67,-9.9*,i,i,i,-9,44%*,i,44%*
O=C(CN1CCN(S(=O)(=O)c2cccc(F)c2)CC1)Nc1ccnn1C1CCCC1,.,.,.,i,.,.,.,.,.
COc1ccccc1OCCCCN1CCN(c2ccccc2OC)CC1,0.78,i,i,i,i,-3,.,.,.
Cc1ccc(NC(=O)c2cc(-c3ccccc3)nn2-c2ccccc2)cc1,-1,i,i,i,i,-1,i,i,i
C=CCn1c(COc2ccc(F)cc2)nnc1SC(C)C(=O)NCC1CCCO1 (stereo not drawn),.,.,.,i,.,.,.,.,.
Cc1ccc(C)c(NC(=O)COC(=O)CNC(=O)C2CCCCC2)c1,.,.,.,i,.,.,.,.,.
CC(C(=O)Nc1ccc(Cl)cc1)N(C)Cc1cccs1 (stereo not drawn),-0.86,-11*,i,i,i,-4,56%*,i,25%*
O=S(=O)(c1ccccc1F)N1CCN(CCOc2ccccc2)CC1,.,.,.,i,.,.,.,.,.
CCCCCCCCCCOC(=O)Cn1c(COc2ccccc2)[n+](C)c2ccccc21,-13*,-15*,i,i,8*,-23,72%*,75%*,34%*
O=C(Cc1ccccc1)NC1CCN(C(=O)c2ccc([N+](=O)[O-])cc2)CC1,0.95,i,i,i,i,-3,.,.,.
O=C(CCc1nc(-c2ccc(Cl)cc2)no1)NCc1ccccc1CN1CCOCC1,.,.,.,i,.,.,.,.,.
COc1ccccc1-c1sc2ccccc2c1C#Cc1ccc(N(C)C)cc1,.,.,.,i,.,.,.,.,.
CC(C)N(Cc1ccccc1)C(=S)Nc1cccnc1,0.02,i,i,i,i,0,.,.,.
COc1ccc(C(=O)/C=C/c2ccc(OC)c(COc3ccccc3F)c2)cc1,1.9,-16*,i,i,i,-9,70%*,i,31%*
c1cncc(-c2nc(NCc3ccco3)c3ccccc3n2)c1,2.3,i,i,i,i,-16,.,.,.
CCOc1cc(CNC(C)(C)CO)cc(Br)c1OCc1ccc(Cl)cc1Cl,-9.4*,-8.7*,i,i,i,-28,55%*,53%*,34%*
CC1(CCC(=O)N2CCCC(N3CCN(c4cccc(C(F)(F)F)c4)CC3)C2)CC1 (stereo not drawn),0.33,i,i,i,i,-17,i,i,i
CCOc1cc(CNc2ccc3c(c2)OCCO3)cc(Br)c1OC,-1.2,i,i,i,i,-8,i,i,i
SMILES,Kir21 block,KCNK9 inh,KCNQ1 act,KCNK3 inh,KCNQ1 inh,hERG protect,KCNK9 inh conf,Kir21 sel,KCNK9 uninduced
N#CCC(=O)N/N=C/c1ccc(N2N=C(c3ccccc3)CC2c2ccccc2)cc1 (stereo not drawn),0.06,i,i,i,i,-1,.,.,.
COc1ccc(NC(=O)CSc2nc3nc(C)cc(C)c3c(=O)[nH]2)cc1OC,.,.,.,i,.,.,.,.,.
CCN1C(=O)[C@H]2[C@@H](c3ccc(-c4ccccc4)cc3)N3CCC[C@@]3(C(=O)OC)[C@H]2C1=O,0.02,i,i,i,i,-14,.,.,.
Cc1cc(C)nc(NS(=O)(=O)c2ccc(NC(=O)CSc3nc(-c4ccccc4)c(C#N)c(=O)[nH]3)cc2)n1,-0.02,i,i,i,i,-8,.,.,.
CN(Cc1ccccc1)c1nc(N)c([N+](=O)[O-])c(NCc2ccccc2)n1,-4.5*,-10*,i,i,i,-11,57%*,i,57%*
O=C(O)c1ccc(-c2nc(-c3ccc(Cl)c(Cl)c3)cs2)cc1,3.1,i,i,i,i,-2,i,i,i
COc1ccc(CC2(C)OC(c3ccc(C)cc3)=NN2C(C)=O)cc1 (stereo not drawn),-0.59,i,i,i,i,-17,i,i,i
CC(=O)c1ccc(S(=O)(=O)N(C)C(C)CCc2ccco2)cc1 (stereo not drawn),-0.41,i,i,i,i,-2,.,.,.
Brc1cc2c(cc1C1Nc3ccccc3C3C=CCC31)OCO2 (stereo not drawn),2.2,-8.3*,i,i,i,-12,56%*,i,42%*
CN(C)c1nc(NCc2ccccc2)nc(N/N=C/c2ccc(Cl)cc2Cl)n1,0.01,i,i,i,i,-18,i,i,i
COc1ccc(C(=O)CSc2ccc(-c3ccccc3)nn2)cc1,0.68,i,i,i,i,-8,i,i,i
CC1CC(C)CN(S(=O)(=O)c2ccc3c(c2)CC(C)N3C(=O)C2CCC2)C1 (stereo not drawn),-0.39,i,i,i,i,-8,i,i,i
CC(=O)C[C@H](O)CC(=O)[C@H]1OC(=O)[C@H](C)C/C=C\Cc2ccccc21,.,.,.,i,.,.,.,.,.
Cc1ccc(CNC(=O)c2cc3c(-c4ccc(Cl)cc4)nn(C)c3s2)o1,-1.2,-12*,i,-12*,11*,-3,56%*,i,35%*
O=C(OCCCCOC(=O)c1ccccc1)c1ccccc1,-1.1,i,i,i,i,-8,.,.,.
CC(C)c1nc(N2CCN(C(=O)c3ccco3)CC2)c(C#N)c2c1COC(C)(C)C2,-2.1,i,i,i,i,-21,.,.,.
